Measurements published in the RNAGym collection of RNA variant scans (doi:10.1126/science.aae0568).
Fewer inactive variants are shown than the library holds.

B1: tRNA (parent)
chain: GUUCCGUUGGCGUAAUGGUAACGCGUCUCCCUCCUAAGGAGAAGACUGCGGGUUCGAGUCCCGUACGGAACG

Variants of: B1
Experiment: yeast fitness relative to wild type (ratio to wild type); higher = fitter; tRNA-Arg(CCU), competitive growth, 37 C, YPD
Outline: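 Amplicons of the tRNA-Arg(CCU) gene were sequenced, 100-nucleotide paired-end, from the start population and from each end population of a pooled yeast competition. The competition, in six parallel replicates, lasted 24 hours in YPD at 37°C. Fitness relative to wild type was calculated from changes in genotype frequencies. Genotypes had to have ≥ 100 starting reads, and estimates < 0.5 were set to 0.5.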

| Variant | yeast fitness |
| --- | --- |
| U7C A21G C33G C60U | ≤ 0.5 |
| U7A G51C | 0.553 |
| U7A G51A | 0.652 |
| U7A U26C A40G A43U C49A | 0.622 |
| U7A U13A A69C | ≤ 0.5 |
| U7A G12C C27G C31A C46A G56C | 0.587 |
| U7C C11G C30G C33A A57C C61A | ≤ 0.5 |
| U7A G23C | 0.519 |
| U7A G23A | 0.722 |
| U7A U47A A65G | 0.523 |
| U7C A21G C29A G48C | 0.555 |
| U7A U47C | 0.785 |
| U7A G50C | 0.684 |
| U7A G50U | 0.69 |
| U7A U8C C61U | 0.604 |
| U7A U8C G9A U32G A42U | 0.561 |
| U7A G23A C30U C33A G41C A42U | ≤ 0.5 |
| U7C C55U | 0.847 |
| U7C A40U A42U U54A U64G | ≤ 0.5 |
| U7C C24A G68A | ≤ 0.5 |
| U7C C11U G39C A45U | ≤ 0.5 |
| U7A U8A G10C C27G C34G C55U | 0.527 |
| U7A G12C U54G | 0.673 |
| U7C A20U | 0.722 |

| Variant | yeast fitness |
| --- | --- |
| U7C A20G | 0.819 |
| U7C A42U | 0.728 |
| U7A U19A C27A C30U G41C A43U C49A | ≤ 0.5 |
| U7A U16A C29U C60U C66G G68A | ≤ 0.5 |
| U7C C61G | 0.634 |
| U7C C61U | 0.959 |
| U7C C30U C34A G52C | ≤ 0.5 |
| U7C C49A | 0.732 |
| U7C C49G | 0.774 |
| U7C A14G G25A A43G A69C | ≤ 0.5 |
| U7A U28C C62G | ≤ 0.5 |
| U7C C11G C24U G48A A57G C66U A70C | ≤ 0.5 |
| U7C G10A G41C U64G A65C | ≤ 0.5 |
| U7A U19G U26C C29G | ≤ 0.5 |
| U7A G23A C29A C61U | 0.573 |
| U7C C31U C46U | 0.532 |
| U7C A42C U53A | ≤ 0.5 |
| U7C G9A A20U A36G C55G | ≤ 0.5 |
| U7C C30U C34A | ≤ 0.5 |
| U7C C29G U47C U53G | ≤ 0.5 |
| U7C A15G | 0.793 |
| U7A U16C G17A C29U C31A U35C C66G G67U | ≤ 0.5 |
| U7C A20C A69C | 0.615 |
| U7C C30U G39C U64C | ≤ 0.5 |

| Variant | yeast fitness |
| --- | --- |
| U7C C30A A42C C60U A69G | ≤ 0.5 |
| U7C C29G G44C C60U | ≤ 0.5 |
| U7A G18A C33A G38C | ≤ 0.5 |
| U7C C29G G58C G67C | ≤ 0.5 |
| U7C G12A G41A A42C G50C A70G | 0.53 |
| U7C G12A C24U | ≤ 0.5 |
| U7C C62G A69U | 0.565 |
| U7C A14G C22G | ≤ 0.5 |
| U7C A15G A20U C24G U35C A36C C66U | ≤ 0.5 |
| U7A G48A | 0.99 |
| U7A G25A A65U | 0.765 |
| U7C C46G G50A C62G U64C | 0.695 |
| U7C A15U G39A | 0.623 |
| U7C A36G A45U | 0.569 |
| U7A U8A G10C C27G C34G U35C C55U | ≤ 0.5 |
| U7C C24A C55A C62U A65C | ≤ 0.5 |
| U7C A21U C55A | 0.586 |
| U7A G23A C60A | ≤ 0.5 |
| U7C C27U A45U G48A C66U | ≤ 0.5 |
| U7C A65U A69U | 0.801 |
| U7C A14C G51A | ≤ 0.5 |
| U7C A57U U64C G67C | 0.501 |
| U7C C24U C31A A42G U54A C55G | ≤ 0.5 |
| U7C C11A C33A A36C G63C C66G | ≤ 0.5 |

| Variant | yeast fitness |
| --- | --- |
| U7C A15U C49U C62U | 0.673 |
| U7A U8G C30G G63A | ≤ 0.5 |
| U7C A15G G17A | ≤ 0.5 |
| U7C G12A C31U U47C | ≤ 0.5 |
| U7C A15C G38A A45G G52A C61G | 0.558 |
| U7A G51C G56C C61A | ≤ 0.5 |
| U7C C27G C33G G44A | 0.75 |
| U7C G12A C24U C49A | ≤ 0.5 |
| U7A G18A U19G C62A | 0.633 |
| U7C A14U C24G C30U A43G | ≤ 0.5 |
| U7A G23A C29A C55A | ≤ 0.5 |
| U7C A40U | 0.793 |
| U7C A40G | 0.822 |
| U7A G12C C34U | ≤ 0.5 |
| U7A U16A | 0.743 |
| U7A U19A A20C A40G | ≤ 0.5 |
| U7A U13G G41A | ≤ 0.5 |
| U7C C46U A69U | 0.842 |
| U7C C11G U13G C30U A70C | ≤ 0.5 |
| U7A U19A C49U G56C G63C | ≤ 0.5 |
| U7C G12C A20C | 0.632 |
| U7A G39C C55A | 0.723 |
| U7C A70G | 0.879 |
| U7C C30G G39A G41U G51C G52A | ≤ 0.5 |

| Variant | yeast fitness |
| --- | --- |
| U7A U8A G67C | ≤ 0.5 |
| U7A G41C | 0.684 |
| U7C G10C C49U A65G | ≤ 0.5 |
| U7A U19A C29A | ≤ 0.5 |
| U7C A21U C22A C49U G50C A69U | ≤ 0.5 |
| U7A G58C | 0.918 |
| U7C G9C | 0.729 |
| U7C C31U A70U | 0.658 |
| U7C C31G G38C A43U C62G | ≤ 0.5 |
| U7A U19A A20C A40G A69U | 0.503 |
| U7C C11U A37C C60A | ≤ 0.5 |
| U7C G10A C34A G63A | 0.555 |
| U7A G17A U32C | ≤ 0.5 |
| U7A G38A A43U | 0.53 |
| U7C A57C | 0.612 |
| U7C A57G | 0.842 |
| U7A G17C C24G C29A | ≤ 0.5 |
| U7A U8G A14G A36U A43U | ≤ 0.5 |
| U7C G10A C29U C30G C34A | ≤ 0.5 |
| U7A G23A C62U | ≤ 0.5 |
| U7C G17A C22U | 0.651 |
| U7C C24U | 0.855 |
| U7A U8A U35C C62A | 0.537 |
| U7A U32G A37U C49U | 0.642 |

| Variant | yeast fitness |
| --- | --- |
| U7C G10A C24G C62A | ≤ 0.5 |
| U7C C24U A42G U54A C55G | ≤ 0.5 |
| U7C C24U A70G | 0.666 |
| U7C C29G C49U U64A G68A | ≤ 0.5 |
| U7A U16C C29U C31A C66G G67U | ≤ 0.5 |
| U7C C34U A70G | ≤ 0.5 |
| U7C C24A C29G | 0.594 |
| U7C C22U A43U | ≤ 0.5 |
| U7A U47C A69C | 0.601 |
| U7A G18C U35C A70U | ≤ 0.5 |
| U7A U35C G41C A70U | ≤ 0.5 |
| U7C C11A C30G | ≤ 0.5 |
| U7C G10C C46U G63C | ≤ 0.5 |
| U7A G23C C33G A42G C46U U64C | ≤ 0.5 |
| U7A G23A A43U | ≤ 0.5 |
| U7A U8C A36C G51C | ≤ 0.5 |
| U7A U8G G51A A69C | ≤ 0.5 |
| U7A G67A | 0.781 |
| U7A G67C | 0.669 |
| U7C C27G A69U | 0.632 |
| U7C C24G A45G | ≤ 0.5 |
| U7C A43G | 0.841 |
| U7C A43U | 0.949 |
| U7C A43C | 0.88 |

| Variant | yeast fitness |
| --- | --- |
| U7A G52C | 0.55 |
| U7C C30G U54C C61G | ≤ 0.5 |
| U7C C11U U32C G39C G67C | ≤ 0.5 |
| U7C C11G G18A G44U A65C | ≤ 0.5 |
| U7A G39C A45G | ≤ 0.5 |
| U7C C34A U59A | ≤ 0.5 |
| U7A G48A U59C C61A G63A | ≤ 0.5 |
| U7C A37U G39C A43U C55G | ≤ 0.5 |
| U7A G18A A36C U47A G68A | 0.508 |
| U7C A43C A57G U59C A70G | ≤ 0.5 |
| U7C C30A | 0.794 |
| U7C C30G | 0.579 |
| U7A U16C G17A C29U C31A C66G G67U | ≤ 0.5 |
| U7C C31G C34U A57U | ≤ 0.5 |
| U7C G12A U13C U26C | 0.565 |
| U7C A15G G18C C49U | ≤ 0.5 |
| U7C C22A C31U A57C G58A A69G | ≤ 0.5 |
| U7C C31U A57U | 0.539 |
| U7C C11G C24U G48A C66U A70C | ≤ 0.5 |
| U7C C61U U64A A69G | 0.535 |
| U7C C27A C66A | ≤ 0.5 |
| U7A G38C A70G | ≤ 0.5 |
| U7C C27G C33G G44A C61G | ≤ 0.5 |
